Measurements from ChEMBL document CHEMBL3853331, “Preparation, Antiepileptic Activity, and Cardiovascular Safety of Dihydropyrazoles as Brain-Penetrant T-Type Calcium Channel Blockers” (J Med Chem, 2016).

How the values were obtained:
[1] = target: Voltage-dependent L-type calcium channel subunit alpha-1C (Homo sapiens, UniProt Q13936); assay: Inhibition of recombinant […] calcium channel Cav1.2 (unknown origin) expressed in HEK293 cells assessed as inhibition of Kcl-induced calcium influx preincubated for 3 mins prior CaCl2 addition by Fluo-4-AM dye-based FLIPR assay; format: cell-based
How it was run: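 HEK293 cells stably expressing the channel, seeded overnight and loaded 1 h at 37°C with 3 µM Fluo-4-AM. Compounds given as a 3-fold dilution series from 10 µM to 0.05 nM and incubated 3 min. For T-type channels, dilutions in TEAC buffer and stimulation with 10 mM final CaCl2. For Cav1.2, dilutions in assay buffer and stimulation with 20 mM final KCl. IC50 from area under the fluorescence trace against vehicle; mean of at least two experiments.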

[2] = target: Cytochrome P450 3A4 (Homo sapiens, UniProt P08684); assay: Inhibition of CYP3A4 (unknown origin) using midazolam as substrate; format: ADME
[3] = Clearance in Wistar rat plasma at 0.2 mg/kg, iv; format: ADME, organism-based
How it was run: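 Male Wistar rats dosed iv at 0.2 mg/kg or po at 2 mg/kg. In the inhibited arm, the broad CYP inhibitor aminobenzotriazol was given orally 2 h before dosing. Clearance, Vss and half-life derived from plasma concentrations after the iv dose; Cmax and Tmax from the po dose.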

[4] = Volume of distribution at steady state in Wistar rat plasma at 0.2 mg/kg, iv administered 2 hrs after aminobenzotriazol-treatment; format: ADME, organism-based; conditions: read-out: Vdss
How it was run: (§1)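 Rats dosed orally with the CYP inhibitor aminobenzotriazol 2 h before the iv dose of 0.2 mg/kg. Oral dose was 2 mg/kg.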

[5] = Tmax in Wistar rat plasma at 2 mg/kg, po administered 2 hrs after aminobenzotriazol-treatment; format: ADME, organism-based; how it was run: as §1
[6] = Plasma concentration in Wistar rat at 100 mg/kg, po measured after 1 hr; format: ADME, organism-based
[7] = Drug uptake in Wistar rat CSF at 30 mg/kg, po measured after 1 hr; format: ADME, organism-based, Cerebrospinal fluid; conditions: read-out: Drug uptake
How it was run: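 Male Wistar rats given oral doses of 10, 30 or 100 mg/kg. Plasma, brain and CSF collected at 1 h, and at 3 h for the 10 mg/kg dose; compound concentrations measured in each.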

[8] = test system: Rattus norvegicus; assay: Cardiovascular toxicity in spontaneously hypertensive rat assessed as reduction in mean […] pressure after 18 hrs at 100 mg/kg, po; format: organism-based; conditions: in vivo
How it was run: (§2)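 Conscious, freely moving male spontaneously hypertensive rats with telemetry recording MAP, HR and ECG. Single oral dose (5 ml/kg) given as a suspension in 0.5% w/v methylcellulose in water, in the morning during the sleep phase. Vehicle controls run in parallel, n = 8 per group.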

[9] = test system: Rattus norvegicus; assay: Cardiovascular toxicity in spontaneously hypertensive rat assessed as increase in PR interval of ECG at 100 mg/kg, po; format: organism-based; conditions: in vivo; how it was run: as §2

Sequence of Voltage-dependent L-type calcium channel subunit alpha-1C (Q13936 whole entry): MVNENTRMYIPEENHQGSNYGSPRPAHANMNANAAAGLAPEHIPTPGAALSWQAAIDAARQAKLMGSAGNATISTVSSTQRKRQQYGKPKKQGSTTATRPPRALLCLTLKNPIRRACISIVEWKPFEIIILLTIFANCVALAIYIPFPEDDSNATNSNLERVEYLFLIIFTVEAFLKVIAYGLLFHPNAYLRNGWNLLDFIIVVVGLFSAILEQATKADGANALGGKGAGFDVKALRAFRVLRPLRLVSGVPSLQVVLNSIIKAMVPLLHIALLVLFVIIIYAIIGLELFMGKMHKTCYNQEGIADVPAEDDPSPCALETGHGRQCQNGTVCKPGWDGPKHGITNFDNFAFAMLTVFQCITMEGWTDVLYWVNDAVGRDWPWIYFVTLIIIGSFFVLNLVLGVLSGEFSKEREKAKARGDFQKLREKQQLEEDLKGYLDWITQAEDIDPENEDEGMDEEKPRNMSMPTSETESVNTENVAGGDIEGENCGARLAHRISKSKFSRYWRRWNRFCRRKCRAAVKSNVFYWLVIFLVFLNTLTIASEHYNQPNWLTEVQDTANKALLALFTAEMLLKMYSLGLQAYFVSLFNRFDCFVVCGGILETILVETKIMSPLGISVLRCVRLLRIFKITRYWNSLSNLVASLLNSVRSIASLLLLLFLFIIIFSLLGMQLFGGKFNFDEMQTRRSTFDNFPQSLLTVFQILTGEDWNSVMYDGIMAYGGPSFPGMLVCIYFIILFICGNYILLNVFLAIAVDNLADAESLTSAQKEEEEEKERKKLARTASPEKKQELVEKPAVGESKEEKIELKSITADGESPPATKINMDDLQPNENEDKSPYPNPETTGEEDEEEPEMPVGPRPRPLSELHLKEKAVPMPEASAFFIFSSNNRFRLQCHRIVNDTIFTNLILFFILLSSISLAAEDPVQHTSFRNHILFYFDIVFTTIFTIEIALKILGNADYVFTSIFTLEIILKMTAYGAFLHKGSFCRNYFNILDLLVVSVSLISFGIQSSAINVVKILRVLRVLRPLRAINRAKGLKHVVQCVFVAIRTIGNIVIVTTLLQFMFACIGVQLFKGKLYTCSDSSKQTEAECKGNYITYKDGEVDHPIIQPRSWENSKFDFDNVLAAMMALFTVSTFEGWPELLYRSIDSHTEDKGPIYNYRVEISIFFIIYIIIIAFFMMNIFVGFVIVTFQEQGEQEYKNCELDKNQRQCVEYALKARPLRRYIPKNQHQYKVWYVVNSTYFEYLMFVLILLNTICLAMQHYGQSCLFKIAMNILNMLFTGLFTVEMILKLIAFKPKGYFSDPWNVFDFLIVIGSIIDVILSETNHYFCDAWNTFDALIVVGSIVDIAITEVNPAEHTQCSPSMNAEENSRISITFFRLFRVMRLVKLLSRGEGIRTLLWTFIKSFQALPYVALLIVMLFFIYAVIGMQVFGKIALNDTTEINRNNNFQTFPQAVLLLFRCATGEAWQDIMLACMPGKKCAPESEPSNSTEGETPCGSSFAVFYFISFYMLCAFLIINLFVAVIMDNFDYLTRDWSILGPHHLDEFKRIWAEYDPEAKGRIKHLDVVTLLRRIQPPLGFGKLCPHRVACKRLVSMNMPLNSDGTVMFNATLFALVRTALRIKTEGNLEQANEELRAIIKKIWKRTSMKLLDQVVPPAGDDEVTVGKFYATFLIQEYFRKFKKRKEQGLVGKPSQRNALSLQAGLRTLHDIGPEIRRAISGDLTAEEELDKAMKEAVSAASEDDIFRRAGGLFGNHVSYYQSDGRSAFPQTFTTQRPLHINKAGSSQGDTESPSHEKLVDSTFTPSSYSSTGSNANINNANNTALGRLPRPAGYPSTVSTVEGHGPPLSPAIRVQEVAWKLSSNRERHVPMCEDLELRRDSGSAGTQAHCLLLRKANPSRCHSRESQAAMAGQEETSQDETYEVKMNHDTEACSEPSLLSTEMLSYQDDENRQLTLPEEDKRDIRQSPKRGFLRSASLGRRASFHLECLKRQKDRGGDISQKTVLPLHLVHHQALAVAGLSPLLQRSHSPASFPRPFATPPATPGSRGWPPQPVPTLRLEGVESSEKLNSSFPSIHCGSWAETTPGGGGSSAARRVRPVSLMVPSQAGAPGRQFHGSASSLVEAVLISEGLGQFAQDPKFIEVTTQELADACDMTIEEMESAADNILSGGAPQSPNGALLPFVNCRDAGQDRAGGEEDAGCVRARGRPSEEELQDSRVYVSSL
Sequence of Cytochrome P450 3A4 (P08684 whole entry): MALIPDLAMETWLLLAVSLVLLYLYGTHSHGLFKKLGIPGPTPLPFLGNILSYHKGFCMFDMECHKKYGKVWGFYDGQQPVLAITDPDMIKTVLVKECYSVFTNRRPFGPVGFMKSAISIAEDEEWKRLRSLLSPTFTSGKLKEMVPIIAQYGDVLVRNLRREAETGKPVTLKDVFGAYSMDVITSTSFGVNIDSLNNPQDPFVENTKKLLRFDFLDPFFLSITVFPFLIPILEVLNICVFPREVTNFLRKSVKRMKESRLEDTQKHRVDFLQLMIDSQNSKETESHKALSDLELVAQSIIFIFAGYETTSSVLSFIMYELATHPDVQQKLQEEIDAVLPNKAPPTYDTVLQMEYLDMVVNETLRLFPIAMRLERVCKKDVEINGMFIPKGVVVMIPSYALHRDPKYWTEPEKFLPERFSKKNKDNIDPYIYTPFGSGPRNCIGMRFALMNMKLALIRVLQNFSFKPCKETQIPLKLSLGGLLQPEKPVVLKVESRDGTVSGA

O=C(Nc1ccc(F)cc1)N1N=C(c2ccncc2)CC1c1ccc(F)cc1 (centres undefined)
IC50 [1]: 6.4 µM
IC50 [2]: 18 µM
clearance [3]: 110 mL/min/kg
Vd [4]: 17 L/kg
Tmax [5]: 6.6 h
concentration at 1 h [6]: 1230 nM
concentration at 1 h [7]: 47 nM
Activity [8]: Non-Toxic
Activity [9]: Toxic
